Only some compounds are listed: those with a hit (about 4.8% of all), similar ones and a draw of the others.
697 NFkB inh – inhibitors of the PMA/ionomycin-induced NF-kB reporter in 697 B cells; 697 B-cell NF-kB luciferase reporter, 16 h; inhibition, % at 4 µM; 330,000 tested, 0.33% active; in the data active = inhibition above about 35%
T cruzi inh – T. cruzi replication inhibition; inhibition, % (no concentration beside the values); T. cruzi beta-gal in NIH3T3, luminescence, 90 h; AID 1885; 300,000 tested, 1.4% active;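 active = mean inhibition across valid replicates above about 55%, limit read from the data; inconclusive = mean below that limit but half or more replicates reach it; inactive = mean below it, under half of replicates reach it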;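 note: signal also drops with host cell toxicity which is not excluded here; 0% = plate median of DMSO wells and 100% = zero luminescence signal; higher percent means less beta-gal luminescence so fewer parasites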
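Read-out: Parasite load inhibition, % | Test system: Mouse NIH/3T3 fibroblasts infected with β-gal-expressing T. cruzi Tulahuen C4 | Amount: 5,000 cells/well | Medium: DMEM, 2% fetal bovine serum | Signal: GalScreen β-gal luminescence, detergent lysis, 60 min | Timing: 3 h attach, ≥90 h co-culture | Also added: Tulahuen C4 trypomastigotes, 5000/well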
Jurkat NFkB inh – lowers PMA/ionomycin-induced NF-kB signal in Jurkat cells | PMA/ionomycin-induced NF-kB luciferase reporter, luminescence | inhibition, % at 4 µM | 330,000 tested, 0.53% active | AID 435003; in the data active = inhibition above about 50%
GPR7 antagonist – antagonists of human GPR7 (neuropeptides B/W receptor 1) | AID 1861 | inhibition, % at 4.4 µM | 290,000 tested, 1.1% active | GPR7-expressing cells, fluorescence antagonist assay | P48145; in the data active = inhibition above about 16%, passing the limit was not always enough;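 note: cells stimulated with the agonist NPW; 0% = agonist with vehicle and 100% = vehicle without agonist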
Target sequence (P48145 whole entry, looked up): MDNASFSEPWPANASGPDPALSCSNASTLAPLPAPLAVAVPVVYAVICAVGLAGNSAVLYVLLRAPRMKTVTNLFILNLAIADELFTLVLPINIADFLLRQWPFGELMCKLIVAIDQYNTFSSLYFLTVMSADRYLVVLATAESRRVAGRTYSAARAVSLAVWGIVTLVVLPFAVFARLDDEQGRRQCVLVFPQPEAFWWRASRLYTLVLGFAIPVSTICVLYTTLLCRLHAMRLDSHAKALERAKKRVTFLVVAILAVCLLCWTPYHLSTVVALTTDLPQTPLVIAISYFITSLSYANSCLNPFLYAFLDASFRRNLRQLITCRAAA
HSF1 inhib – HSF1 inhibition; activity change, negative = inhibition, % at 7.5 µM (by protocol); NIH3T3-HGL HSE-luciferase, MG132-induced, luminescence 8 h; active compounds read low; 300,000 tested, 0.77% active;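 active = more than half of replicate wells show activity change below -50%, luminescence cut by over half; inconclusive = some wells, but at most half, below -50%; inactive = no replicate well below -50%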;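 note: luciferase reports HSF-1 transcriptional activity via heat shock element; 0% = median of DMSO wells and -100% = zero luminescence signal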
HSF1 activator – increases HSF-1 driven luciferase reporter signal; activation, % at 9 µM; 300,000 tested, 1.7% active; AID 504408; NIH3T3-HGL HSF-1 luciferase reporter, MG132, 8 h; 100% = twice DMSO control signal;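 active = mean replicate activation of at least 50% with a set share of replicates each reaching 50%; inconclusive = only one of those two conditions met; inactive = mean below 50% and too few replicates reaching it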;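 note: 0% = median of the neutral control wells and 100% = twice that signal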
Starred values were filed as active, the others as inactive; ? = inconclusive; · = not tested or not shown.

SMILES	697 NFkB inh	T cruzi inh	Jurkat NFkB inh	GPR7 antagonist	HSF1 inhib	HSF1 activator
CC(C)CC(=O)O/N=C1\C(=O)N(Cc2ccc(Cl)cc2)c2ccc([N+](=O)[O-])cc21	1	58*	15	9	11	14
Cc1cccc(NC(=O)CCc2c(C)nn(-c3ccc(N4CCOCC4)nn3)c2C)c1	-4	-5	4	2	-5	-1
Cc1cc(C)nc(SCC(=O)c2ccc(F)cc2)n1	-62	2	-62	-2	-4	7
CCOc1ccccc1NC(=O)NCCN1CCCCC1	17	-12	10	-3	1	6
CCOC(=O)C(=CNc1ccc(S(N)(=O)=O)cc1)C(=O)OCC	22	-10	7	-13	-4	-5
Cc1nn(CC(=O)Nc2ccc3c(c2)nc(CCN2CCCCC2)n3C)c(=O)c2ccccc12	21	14	-3	8	40	53*
O=C(CN1C(=O)COc2ccccc21)N(Cc1cccnc1)Cc1ccccc1F	-14	76*	-8	12	-1	-12
CCc1ccc(/C=C/C(=O)c2ccc(N3CCOCC3)cc2)cc1	-2	1	2	0	24	55*
Cc1cccc(C(=O)Nc2sc3c(c2C(=O)O)CCCC3)c1	-32	-10	-1	5	4	23
Cc1cc(Br)ccc1OCC(=O)NNC(=O)C(=O)Nc1ccccc1	5	-6	-5	-6	-3	1
C=CC[C@H](CC(=O)N(CCO)Cc1ccccc1)C(=O)N[C@@H](COC(=O)[C@@H](CC=C)Cc1ccc(F)cc1)Cc1c[nH]c2ccccc12	5	·	-15	·	·	·
O=C(CCn1nnnc1CN1CCOCC1)N1CCC(c2ccccc2F)C1 (stereo not given)	2	-23	9	-10	-1	5
Cc1cc(C)c2c(NC(=S)NC(=O)c3ccccc3)n[nH]c2n1	-3	·	0	-2	·	·
O=C(NCCc1c[nH]c2ccccc12)C(=O)c1c[nH]c2ccccc12	18	19	20	-6	8	32
CCn1c(N2CCN(S(=O)(=O)c3ccc(Cl)cc3)CC2)nc2ccccc21	-10	88*	20	3	5	24
CCn1c(C)nc2cc(C(=O)NNC(=S)NC(=O)c3ccccc3)ccc21	-2	15	4	-7	-53*	-60
COc1cc(/C=C/C(=O)NC(C)(C)C)ccc1OCc1ccccc1	8	-13	3	-6	4	-2
Cc1ccc(C2Nc3ccc4ccccc4c3C3=C2C(=O)CC(C)(C)C3)o1 (stereo not given)	-24	39	-40	-6	61	86*
N#CCc1ccc(NC(=O)Nc2cccc3ccccc23)cc1	-11	-1	-32	23	-78*	-82
CCOc1ccccc1N=C1SC(CC(=O)Nc2ccc(OC)cc2OC)C(=O)N1CCC1=CCCCC1 (stereo not given)	-37	58*	6	-13	-6	2
N#Cc1ccccc1S(=O)(=O)N1CCN(C(=O)c2cc3c(s2)CCC3)CC1	-2	·	-19	·	·	·
COc1ccccc1NC(=S)N(Cc1ccco1)Cc1cc2cccc(C)c2[nH]c1=O	2	-7	1	-3	60	119*
CCc1ccc(/C=C2/SC(=S)N(CCC(=O)NCCCN3CCOCC3)C2=O)cc1	6	-11	10	-13	-3	3
Cc1ccccc1Nc1nnc(SCc2cc([N+](=O)[O-])cc3c2OCOC3)s1	7	26	14	-2	30	56*
COCCn1nnnc1C(c1ccc(OC)cc1OC)N1CCN(c2ccccc2F)CC1 (stereo not given)	11	-6	1	21*	-10	3
SMILES	697 NFkB inh	T cruzi inh	Jurkat NFkB inh	GPR7 antagonist	HSF1 inhib	HSF1 activator
Cc1ccc(C(=O)OCC(=O)Nc2ccc(N3CCOCC3)cc2)cc1	-4	·	7	·	·	·
COc1ccc(NC(=O)NCCCN2CCC(Cc3ccccc3)CC2)cc1	-28	6	3	13	-4	-4
CCCCNC(=O)N1CCN(Cc2ccc(F)cc2)CC1	-8	-3	-8	-5	-3	-1
COc1cc2nc(N3CCN(c4cc(C)ccc4C)CC3)nc(N)c2cc1OC	-18	56*	26	-4	-7	4
Cc1cc(C)c(NC(=O)CSc2nnnn2-c2cccnc2)c(C)c1	7	-4	-2	-5	-2	1
O=C(CCN1C(=O)/C(=C/c2cccs2)SC1=S)Nc1ccc(C(=O)O)cc1	0	-5	0	1	2	6
Cn1cccc1/C=C1\SC(=O)N(c2ccccc2)C1=O	-136	-20	-70	5	24	65*
O=C(O)c1cccc(CSc2ncn[nH]2)c1	2	-20	1	-2	2	-4
CCOC(=O)CN1CC23C=CC(O2)C(C(=O)NC2CCCCC2)C3C1=O (stereo not given)	-9	2	7	-11	-89*	-92
O=C(O)c1cccc(N/N=C/c2cccs2)c1	-36	-2	42	-2	-58*	-62
O=C(CSc1cccc[n+]1[O-])c1cc2ccccc2o1	-31	60*	-31	3	149	192*
CCCCn1c2ccc(F)cc2c2nnc(SCCN3CCCCC3)nc21	-25	59*	-9	-11	0	-5
CCOC(=O)/C=C(\C)N1N=C(c2ccccc2)CC1c1ccccc1 (stereo not given)	-81	12	-73	-21	35	65*
NC(=O)c1ccccc1NC(=O)CCn1c(=S)oc2ccccc21	10	-2	-13	-22	16	22
CCN(c1ccccc1)S(=O)(=O)c1cccc(C(=O)N2CCN(S(=O)(=O)c3ccccc3)CC2)c1	-9	17	6	-12	2	11
Cc1nnc(SCC(=O)N2c3ccccc3CC2C)s1 (stereo not given)	-77	8	-62	-5	8	14
Cc1ccc(OCCOCCN2CCCC2)c(Br)c1	-11	57*	-16	-6	-11	-1
COc1ccc(NC(=O)c2ccc([N+](=O)[O-])o2)cc1	18	24	4	1	44	64*
COC(=O)C1=NN(c2cccc(C)c2)C2C(=O)N(c3ccccc3OC)C(=O)C12 (stereo not given)	13	1	12	-6	4	-11
CCCc1ncc(CN2CCC(C(=O)Nc3cccc(-c4cscn4)c3)CC2)cn1	-24	-3	15	-2	1	0
Cc1cc(=O)nc2c3ccccc3n(CC(=O)NC(C)c3ccc4c(c3)OCCO4)n12 (stereo not given)	-4	-22	-3	-12	-6	-2
CCOc1cccc(C2C(C(=O)c3cccs3)=C(O)C(=O)N2Cc2cccnc2)c1 (stereo not given)	3	-28	-4	-9	4	4

Compound activity from PubChem BioAssay.
